# High-throughput results deposited in PubChem BioAssay by Johns Hopkins Ion Channel Center.
# KCNQ1 pot – potentiators or activators of KCNQ1 channel, primary screen, cell-based, thallium flux, high-throughput; CHO-K1 KCNQ1, thallium flux FluxOR fluorescence; hits give high values; B-score at 10 µM; 0.35% of 310,000 active; AID 2648, 2010;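 active means fluorescence ratio B-score, a plate-corrected score, at least three library SD, with initial intensity B-score within 5 SD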
#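 Assay system: stable KCNQ1 CHO-K1 line; medium: assay buffer, equal DMSO in all wells; timing: 90 min dye loading and 20 min compound exposure, both at room temperature; technique: kinetic FluxOR thallium fluorescence, 10-s 1-Hz baseline, 110-s post-stimulus read; read-out basis: B score of baseline-normalized fluorescence ratio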
# KCNK9 block – KCNK9 potassium channel inhibitors, primary screen, HEK293 cells, thallium flux. Potassium channel subfamily K member 9 (Homo sapiens), Q9NPC2. 1.2% of 310,000 active. B-score at 10 µM. FluxOR thallium flux fluorescence; hits give low values. AID 488922, 2010;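 active means ratio B-score over 3 SD below the library mean, with starting fluorescence within 5 SD of its mean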;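 further: negative B-score means less thallium flux so channel inhibition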
# Target sequence (Q9NPC2 whole entry, looked up): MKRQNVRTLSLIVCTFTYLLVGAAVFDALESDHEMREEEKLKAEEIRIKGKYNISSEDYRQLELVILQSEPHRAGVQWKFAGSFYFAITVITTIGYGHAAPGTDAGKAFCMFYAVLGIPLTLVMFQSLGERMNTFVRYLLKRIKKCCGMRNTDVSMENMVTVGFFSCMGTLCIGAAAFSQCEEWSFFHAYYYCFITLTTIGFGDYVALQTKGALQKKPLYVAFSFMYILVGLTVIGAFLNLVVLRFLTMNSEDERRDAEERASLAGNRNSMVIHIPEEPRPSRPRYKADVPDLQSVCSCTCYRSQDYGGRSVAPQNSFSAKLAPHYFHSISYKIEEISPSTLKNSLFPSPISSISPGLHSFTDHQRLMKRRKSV
# hERG protect – hERG rescue from dofetilide block, primary screen, cell-based, CHO-hERG, FluxOR thallium flux, dofetilide IC70; 0.51% of 310,000 active; Voltage-gated inwardly rectifying potassium channel KCNH2 (Homo sapiens), Q12809; dofetilide IC70 present; activation (rescue from dofetilide block), less the hit threshold, % at 10 µM;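 active means activation above the mean of controls blocked by dofetilide plus 5 SD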;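 further: thallium influx through hERG after potassium depolarization seen as dye fluorescence rise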
# Kir21 inh – inhibitors of mouse Kir2.1 inward-rectifier potassium channel | Inward rectifier potassium channel 2 (Mus musculus), P35561 | HEK293-Kir2.1, FluxOR thallium flux fluorescence; hits give low values | B-score at 10 µM | 0.85% of 310,000 active | AID 1672, 2009;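 active means fluorescence ratio B-score at or below minus 3 SD of library scores, with starting-brightness B-score within 2 SD, cut at about -4.2 in these data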;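 further: channel flux triggered by added potassium and thallium sulfate stimulus; B-score of peak minus minimum fluorescence over baseline after thallium stimulus; more negative B-score means stronger Kir2.1 block with less thallium influx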
# KCNQ1 block – inhibitors of human KCNQ1 channel, primary screen, cell-based, thallium flux, high-throughput. Potassium voltage-gated channel subfamily KQT member 1 (Homo sapiens), P51787. CHO-K1 KCNQ1, FluxOR thallium flux fluorescence; hits give high values. B-score at 10 µM. 1.3% of 310,000 active;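 active means compounds whose thallium flux B-score, printed positive for inhibition, exceeds three library SD while starting fluorescence stays within three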;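 further: channel opened by potassium depolarization with thallium stimulus after 20 min compound exposure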
# KCNK3 block – human KCNK3 channel inhibitors, primary screen, CHO cells, FluxOR thallium flux, B-score | B-score at 10 µM | FluxOR fluorescence; hits give low values | 0.84% of 340,000 active;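 active means B-score under library mean minus 4 SD, starting fluorescence ratio at most library mean plus 5 SD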;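 further: more negative B-score means stronger inhibition of thallium flux through KCNK3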
# KCNK9 block conf – KCNK9 potassium channel inhibitors, confirmation, HEK293 cells, thallium flux, duplicate | AID 492992, 2010 | FluxOR thallium flux fluorescence | 43% of 4,900 active | inhibition, % at 10 µM | shares compounds with KCNK9 block;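 active means thallium signal inhibited by more than 5 SD of the compound-free buffer control wells, on both duplicate plates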
# Kir21 sel – mouse Kir2.1 channel inhibition, confirmation, selectivity assay for KCNK9 modulator project, cell-based, HEK293, thallium flux; Kir2.1 cells, FluxOR thallium flux fluorescence; inhibition, % at 10 µM; shares compounds with KCNK9 block; 4% of 4,900 active;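 active means thallium signal drop more than 5 SD beyond the mean of the no-compound control wells, seen in both duplicate plates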;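 further: signal is fluorescence rise after thallium addition divided by baseline fluorescence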
# KCNK9 uninduced – thallium flux in non-induced HEK293 cells, confirmation, counter-screen for KCNK9 inhibitor project, cell-based, second counter screen, non-induced KCNK9-HEK293; inhibition, % at 10 µM; FluxOR thallium flux; 40% of 4,900 active; shares compounds with KCNK9 block; AID 492997, 2010;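 active means thallium signal drop beyond 5 SD of the untreated control mean, on both duplicate plates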
# A number is an active result; . = inactive; / = not tested or not shown. Hits are enriched below; roughly 3.7% of the tested compounds scored in any of these assays.
SMILES,KCNQ1 pot,KCNK9 block,hERG protect,Kir21 inh,KCNQ1 block,KCNK3 block,KCNK9 block conf,Kir21 sel,KCNK9 uninduced
Cc1ccc(NC(=O)C(=O)NCC2CCCN2S(=O)(=O)c2cccs2)c(C)c1 (stereo not drawn),.,.,.,.,.,.,/,/,/
COc1ccc(Oc2ncc(CN3CCN(c4ccccc4)CC3)s2)cc1,.,.,.,.,.,.,.,.,.
Cc1cc(O)ccc1C1(c2ccc(O)cc2C)OC(=O)c2ccccc21,.,-13,.,.,.,.,44%,.,.
COc1cc(OC)nc(Oc2ccccc2C(=O)Oc2ccccc2Cl)n1,.,-11,.,.,.,.,42%,.,28%
CCCOc1c(Br)cc(C2C3=C(CCCC3=O)N(CC)C3=C2C(=O)CCC3)cc1OC,.,-8.45,.,.,.,.,.,.,31.0%
O=c1sc(N2CCN(c3ccccc3F)CC2)nc2ccsc12,.,-13,.,.,.,.,36%,.,40%
COc1ccc(CN(C)CC(=O)Nc2ccc(Cl)cc2F)c(OC)c1,.,.,.,.,.,/,/,/,/
O=C(N/N=C/c1cc2c3c(c1O)CCCN3CCC2)c1ccccc1O,.,-10,.,.,12,-10,49%,.,55%
O=C(CN1C(=O)S/C(=C\c2ccc(Cl)cc2)C1=O)NCCCn1ccnc1,.,.,.,.,.,.,/,/,/
CC/C(=N\NC(=S)Nc1cc(C)ccc1C)c1ccc(OC(F)F)cc1,.,.,.,.,.,.,/,/,/
C(=N\N1CCN(Cc2cccc3ccccc23)CC1)/c1ccco1,.,.,.,.,.,.,.,.,.
O=c1cc(-c2ccccc2)nc2c(-c3ccccc3)c(C(F)(F)F)[nH]n12,13,.,54.3,.,.,.,.,.,.
Cc1cc(C)c2sc(N(CCCN(C)C)C(=O)c3ccc(S(=O)(=O)N(C)C4CCCCC4)cc3)nc2c1,.,.,.,.,.,.,.,.,.
CCn1c(C(=O)N2CCc3ccccc3C2)cc2sccc21,.,.,.,.,.,.,.,.,.
CCOC(=O)Cn1cnc2scc(-c3ccccc3)c2c1=O,.,.,.,.,.,.,/,/,/
CCOC(=O)c1cc(-c2ccccc2)sc1NC(=O)C(C)Sc1nnnn1C (stereo not drawn),.,-17,.,.,.,.,61%,.,36%
C=CCn1c(/N=C/c2ccc(N(C)C)cc2)nc2ccccc21,.,.,.,.,.,.,/,/,/
Cc1ccc(OCCC(=O)OCC(=O)NCCc2ccc(Cl)cc2)cc1,.,.,.,.,.,.,/,/,/
C=CC1=C2C=C(C3CC3)N(CCCN(CC)CC)C=C2C(=O)C(C)(OC(=O)c2ccco2)C1=O (stereo not drawn),.,.,.,.,.,.,/,/,/
CC(=O)N1N=C(c2cccc([N+](=O)[O-])c2)OC1c1ccc(Cl)cc1Cl (stereo not drawn),.,.,.,.,.,.,/,/,/
COc1ccc(/C=N/NC(=O)c2cc(-c3ccccc3)nc3ccccc23)cc1O,.,.,.,.,.,.,/,/,/
CCC(=O)N(CCC(c1ccco1)C(C)C)Cc1ccccc1 (stereo not drawn),.,-11,.,-6.1,.,.,.,.,34%
O=C(NNS(=O)(=O)c1ccc([N+](=O)[O-])cc1)c1ccccc1,/,/,/,/,/,.,/,/,/
Cc1ccc(OCC(=O)c2ccc3c(c2)CCCC3)cc1C,.,.,.,.,.,.,.,.,.
N#Cc1cccc(NC(=O)NCCc2c[nH]c3ccccc23)c1,.,.,.,.,.,.,/,/,/
SMILES,KCNQ1 pot,KCNK9 block,hERG protect,Kir21 inh,KCNQ1 block,KCNK3 block,KCNK9 block conf,Kir21 sel,KCNK9 uninduced
Cc1ccccc1S(=O)(=O)Nc1nc2ccccc2nc1Cl,.,.,.,.,.,.,/,/,/
Cc1c(/C=N/n2cnnc2)c2ccccc2n1CCOc1ccc(Cl)cc1,.,-8.25,.,.,.,.,.,.,.
CCOc1ccc2c(c1)-c1c(ssc1=S)C(C)(C)N2C(=O)CSC1=NCCS1,.,-13,.,.,.,.,70%,.,34%
N#Cc1cccnc1N1CCN(C(=O)COCC(=O)O)CC1,.,.,.,.,.,.,/,/,/
Cc1ccc(C(=O)N2CCN(Cc3ccc4c(c3)OCO4)CC2)c(Cl)c1,.,.,.,.,.,.,/,/,/
O=C(CCN=C1NS(=O)(=O)c2ccccc21)OCc1ccccc1,.,.,.,.,.,.,/,/,/
CCCOc1ccc(Cc2c(Cl)nc(SC)nc2N(C)C)cc1,.,.,.,.,.,.,/,/,/
Cc1ccc(C)c(C(=O)COC(=O)c2cc(Cl)nc3ccccc23)c1,.,-9.41,.,.,.,.,67.0%,.,45.0%
O=S(=O)(c1ccccc1)N1CCN(Cc2c(O)ccc3ccccc23)CC1,/,/,/,/,/,.,/,/,/
CCN1CCN(C(=S)Nc2sc(C)c(-c3ccccc3)c2C(=O)OC)CC1,.,.,.,.,6,.,.,.,.
COc1cccc(/C=N/NC(=O)c2nc(-c3ccccc3)cc(-c3ccccc3)n2)c1O,.,-8.64,.,.,.,.,.,.,.
COc1ccccc1C(=O)NC(CCSC)C(=O)NCCCn1nc(C)cc1C (stereo not drawn),.,.,.,.,.,.,/,/,/
CCCCCCCCCCCC(=O)NC(Cc1ccc(OC)c([N+](=O)[O-])c1)C(=O)O (stereo not drawn),.,.,.,.,.,.,.,.,.
Cc1ccc(C(=O)N2CCCC(N3CCN(c4cccc(C(F)(F)F)c4)CC3)C2)s1 (stereo not drawn),.,.,.,.,.,.,.,.,.
